Assay results reported in ChEMBL document CHEMBL3751737, “Synthesis, antibacterial and cytotoxic activities of new biflorin-based hydrazones and oximes” (2016).
In brackets after ≈: the same amount, converted by molar mass. Activity calls are given as the source filed them. No cut-off for these calls is given here.

Legend:
Type in all cases: functional
[1] = system: Staphylococcus aureus; test: Antibacterial activity against Staphylococcus aureus 358 after 24 hrs by broth microdilution method
Outline: (§1)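 Broth microdilution in BHI following CLSI M100-S16. Strains were activated in BHI for 24 h at 35 ± 2 °C, adjusted to 0.5 McFarland, and diluted to a final inoculum of 5 x 10^5 CFU/mL. Samples were dissolved in water/DMSO and tested at final 512-8 µg/mL, in triplicate. Plates were incubated 24 h at 35 ± 2 °C, then 0.01% resazurin was added. MIC was the lowest concentration preventing the visual blue-to-red change. Amikacin, gentamicin and neomycin served as positive controls.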

[2] = system: Proteus vulgaris; test: Antibacterial activity against Proteus vulgaris ATCC 13315 after 24 hrs by broth microdilution method; outline: as §1
[3] = system: Staphylococcus aureus; test: Antibacterial activity against Staphylococcus aureus ATCC 25923 after 24 hrs by broth microdilution method; outline: as §1
[4] = system: Escherichia coli; test: Antibacterial activity against Escherichia coli 27 after 24 hrs by broth microdilution method; outline: as §1
[5] = system: Escherichia coli; test: Antibacterial activity against Escherichia coli ATCC 10536 after 24 hrs by broth microdilution method; outline: as §1
[6] = system: Enterococcus faecalis; test: Antibacterial activity against Enterococcus faecalis ATCC 4083 after 24 hrs by broth microdilution method; outline: as §1
[7] = system: OVCAR-8; test: (§2) Cytotoxicity against human OVCAR8 cells assessed as growth inhibition at 5 ug/ml after 72 hrs by MTT assay
Outline: (§3)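 Cells were grown in RPMI 1640 with 10% FBS and 1% antibiotic at 37 °C under 5% CO2, and seeded at 0.1 x 10^6 cells/mL. Samples were dissolved in DMSO and tested at 5 µg/mL for 72 h. MTT was added for 3 h, the precipitate was dissolved in DMSO, and absorbance was read at 595 nm. Potential was rated on an intensity scale.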

[8] = system: SF-295; test: (§4) Cytotoxicity against human SF295 cells assessed as growth inhibition at 5 ug/ml after 72 hrs by MTT assay; outline: as §3
[9] = system: HCT-116; test: (§5) Cytotoxicity against human HCT116 cells assessed as growth inhibition at 5 ug/ml after 72 hrs by MTT assay
Outline: (§6)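 Cells were maintained in RPMI 1640 with 10% FBS and 1% antibiotic at 37 °C under 5% CO2. Samples were dissolved in DMSO and tested at a single 5 µg/mL for 72 h. Viability was read by MTT: 3 h incubation, formazan dissolved in DMSO, absorbance at 595 nm. Results were graded on an intensity scale.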

[10] = system: Pseudomonas aeruginosa; test: Antibacterial activity against Pseudomonas aeruginosa ATCC 15442 after 24 hrs by broth microdilution method; conditions: ATCC 15442, 24 h
[11] = as §2; conditions: OVCAR-8, 72 h, read-out: GI; outline: as §3
[12] = system: Listeria monocytogenes; test: Antibacterial activity against Listeria monocytogenes ATCC 19117 after 24 hrs by broth microdilution method; conditions: ATCC 19117, 24 h
[13] = system: Vibrio cholerae; test: Antibacterial activity against Vibrio cholerae ATCC 15748 after 24 hrs by broth microdilution method; conditions: ATCC 15748, 24 h
[14] = system: Aeromonas caviae; test: Antibacterial activity against Aeromonas caviae ATCC 15468 after 24 hrs by broth microdilution method; conditions: ATCC 15468, 24 h
[15] = system: Klebsiella pneumoniae; test: Antibacterial activity against Klebsiella pneumoniae ATCC 10031 after 24 hrs by broth microdilution method; conditions: ATCC 10031, 24 h
[16] = system: Escherichia coli; test: Antibacterial activity against Escherichia coli ATCC 25922 after 24 hrs by broth microdilution method; conditions: ATCC 25922, 24 h
[17] = as §4; conditions: SF-295, 72 h, read-out: GI; outline: as §3
[18] = system: Staphylococcus aureus; test: Antibacterial activity against Staphylococcus aureus ATCC 6538 after 24 hrs by broth microdilution method; conditions: ATCC 6538, 24 h
[19] = as §5; conditions: HCT-116, 72 h, read-out: GI; outline: as §6
[20] = system: Staphylococcus aureus; test: Antibacterial activity against Staphylococcus aureus ATCC 12692 after 24 hrs by broth microdilution method; conditions: ATCC 12692, 24 h
[21] = system: Staphylococcus aureus; test: Antibacterial activity against Staphylococcus aureus ATCC 12624 after 24 hrs by broth microdilution method; conditions: ATCC 12624, 24 h
[22] = system: Bacillus cereus; test: Antibacterial activity against Bacillus cereus ATCC 33018 after 24 hrs by broth microdilution method; conditions: ATCC 33018, 24 h
[23] = system: Shigella flexneri; test: Antibacterial activity against Shigella flexneri ATCC 12022 after 24 hrs by broth microdilution method; conditions: ATCC 12022, 24 h
[24] = Staphylococcus aureus, 358, 24 h

## GENTAMICIN
[1]
  MIC: 8 µg/mL
[2]
  MIC: 64 µg/mL
[3]
  MIC: 32 µg/mL
[4]
  MIC: 512 µg/mL
[5]
  MIC: 128 µg/mL
[6]
  MIC: 32 µg/mL

## CC(C)=CCCC1=COC2=C(C)C(=O)/C(=N\O)c3c(C)ccc1c32
[1]; [24]
  MIC: ≥ 1020 µg/mL
[2]; ATCC 13315, 24 h
  MIC: 512 µg/mL (≈ 1580 µM)
[3]; ATCC 25923, 24 h
  MIC: 256 µg/mL (≈ 792 µM)
[7]
  growth inhibition (GI): inactive
[8]
  growth inhibition (GI): inactive
[4]; Escherichia coli, 27, 24 h
  MIC: 512 µg/mL (≈ 1580 µM)
[9]
  growth inhibition (GI): inactive
[5]; ATCC 10536, 24 h
  MIC: ≥ 1020 µg/mL
[6]; ATCC 4083, 24 h
  MIC: 256 µg/mL (≈ 792 µM)

## NCC[C@H](O)C(=O)N[C@@H]1C[C@H](N)[C@@H](O[C@H]2O[C@H](CN)[C@@H](O)[C@H](O)[C@H]2O)[C@H](O)[C@H]1O[C@H]1O[C@H](CO)[C@@H](O)[C@H](N)[C@H]1O [AMIKACIN]
[1]; [24]
  MIC: 256 µg/mL (≈ 437 µM)
[2]; ATCC 13315, 24 h
  MIC: 512 µg/mL (≈ 874 µM)
[3]; ATCC 25923, 24 h
  MIC: 256 µg/mL (≈ 437 µM)
[4]; Escherichia coli, 27, 24 h
  MIC: 128 µg/mL (≈ 219 µM)
[6]; ATCC 4083, 24 h
  MIC: 256 µg/mL (≈ 437 µM)

## NCC1O[C@H](O[C@H]2[C@@H](O)[C@H](O[C@H]3[C@H](O)[C@@H](N)C[C@@H](N)[C@@H]3O[C@H]3O[C@H](CN)[C@@H](O)[C@H](O)[C@H]3N)O[C@@H]2CO)[C@H](N)[C@@H](O)[C@@H]1O (some centres not stated)
[1]; [24]
  MIC: 32 µg/mL (≈ 52.1 µM)
[2]; ATCC 13315, 24 h
  MIC: 512 µg/mL (≈ 833 µM)
[3]; ATCC 25923, 24 h
  MIC: 32 µg/mL (≈ 52.1 µM)
[4]; Escherichia coli, 27, 24 h
  MIC: 128 µg/mL (≈ 208 µM)
[5]; ATCC 10536, 24 h
  MIC: 512 µg/mL (≈ 833 µM)
[6]; ATCC 4083, 24 h
  MIC: 128 µg/mL (≈ 208 µM)

## CCO/N=C1\C(=O)C(C)=C2OC=C(CCC=C(C)C)c3ccc(C)c1c32
[1]; [24]
  MIC: 64 µg/mL (≈ 182 µM)
[2]; ATCC 13315, 24 h
  MIC: 512 µg/mL (≈ 1460 µM)
[3]; ATCC 25923, 24 h
  MIC: 32 µg/mL (≈ 91.1 µM)
[7]
  growth inhibition (GI): inactive
[8]
  growth inhibition (GI): inactive
[4]; Escherichia coli, 27, 24 h
  MIC: 128 µg/mL (≈ 364 µM)
[9]
  growth inhibition (GI): inactive
[5]; ATCC 10536, 24 h
  MIC: 512 µg/mL (≈ 1460 µM)
[6]; ATCC 4083, 24 h
  MIC: 16 µg/mL (≈ 45.5 µM)

## CO/N=C1\C(=O)C(C)=C2OC=C(CCC=C(C)C)c3ccc(C)c1c32
[1]; [24]
  MIC: 64 µg/mL (≈ 190 µM)
[2]; ATCC 13315, 24 h
  MIC: 64 µg/mL (≈ 190 µM)
[3]; ATCC 25923, 24 h
  MIC: 32 µg/mL (≈ 94.8 µM)
[7]
  growth inhibition (GI): inactive
[8]
  growth inhibition (GI): inactive
[4]; Escherichia coli, 27, 24 h
  MIC: 128 µg/mL (≈ 379 µM)
[9]
  growth inhibition (GI): inactive
[5]; ATCC 10536, 24 h
  MIC: ≥ 1020 µg/mL
[6]; ATCC 4083, 24 h
  MIC: 32 µg/mL (≈ 94.8 µM)

## CC(C)=CCCC1=COC2=C(C)C(=O)/C(=N\Nc3ccccc3)c3c(C)ccc1c32
[1]; [24]
  MIC: ≥ 1020 µg/mL
[2]; ATCC 13315, 24 h
  MIC: ≥ 1020 µg/mL
[3]; ATCC 25923, 24 h
  MIC: 256 µg/mL (≈ 642 µM)
[7]
  growth inhibition (GI): inactive
[8]
  growth inhibition (GI): inactive
[4]; Escherichia coli, 27, 24 h
  MIC: ≥ 1020 µg/mL
[9]
  growth inhibition (GI): inactive
[5]; ATCC 10536, 24 h
  MIC: ≥ 1020 µg/mL
[6]; ATCC 4083, 24 h
  MIC: 512 µg/mL (≈ 1280 µM)

## CC(C)=CCCC1=COC2=C(C)C(=O)C(=O)c3c(C)ccc1c32
[1]; [24]
  MIC: 128 µg/mL (≈ 415 µM)
[2]; ATCC 13315, 24 h
  MIC: 16 µg/mL (≈ 51.9 µM)
[3]; ATCC 25923, 24 h
  MIC: 64 µg/mL (≈ 208 µM)
[10]
  MIC: ≥ 1020 µg/mL
[11]
  inhibition of growth at 5 µg/mL: 75%
[12]
  MIC: ≥ 1020 µg/mL
[13]
  MIC: ≥ 1020 µg/mL
[14]
  MIC: ≥ 1020 µg/mL
[15]
  MIC: ≥ 1020 µg/mL
[16]
  MIC: ≥ 1020 µg/mL
[17]
  inhibition of growth at 5 µg/mL: 75%
[4]; Escherichia coli, 27, 24 h
  MIC: 256 µg/mL (≈ 830 µM)
[18]
  MIC: ≥ 1020 µg/mL
[19]
  inhibition of growth at 5 µg/mL: 75%
[20]
  MIC: ≥ 1020 µg/mL
[21]
  MIC: ≥ 1020 µg/mL
[5]; ATCC 10536, 24 h
  MIC: 128 µg/mL (≈ 415 µM)
[22]
  MIC: ≥ 1020 µg/mL
[23]
  MIC: ≥ 1020 µg/mL
[6]; ATCC 4083, 24 h
  MIC: 32 µg/mL (≈ 104 µM)

## CC(C)=CCCC1=COC2=C(C)C(=O)/C(=N\Nc3ccc([N+](=O)[O-])cc3[N+](=O)[O-])c3c(C)ccc1c32
[1]; [24]
  MIC: 512 µg/mL (≈ 1050 µM)
[2]; ATCC 13315, 24 h
  MIC: 512 µg/mL (≈ 1050 µM)
[3]; ATCC 25923, 24 h
  MIC: 512 µg/mL (≈ 1050 µM)
[7]
  growth inhibition (GI): inactive
[8]
  growth inhibition (GI): inactive
[4]; Escherichia coli, 27, 24 h
  MIC: ≥ 1020 µg/mL
[9]
  growth inhibition (GI): inactive
[5]; ATCC 10536, 24 h
  MIC: 512 µg/mL (≈ 1050 µM)
[6]; ATCC 4083, 24 h
  MIC: 512 µg/mL (≈ 1050 µM)
